Bioassay records (PubChem)
Sampled rows, rich in hits. Any-hit rate of the full collection: about 3.5%.
HIV Env fusion – inhibitors of HIV Env-mediated cell fusion | AID 651610 | actives 1.1% (n = 360,000) | HeLa-JRFL Env/CEM21 cell fusion, luciferase | inhibition, % at 12.3 µM;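 active = mean replicate inhibition score of at least 50 and every replicate individually at or above 50; inconclusive = only one of the two criteria met; inactive = mean below 50 and not all replicates reaching 50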
PglD DTNB – blocks C. jejuni PglD acetyltransferase activity; inhibition, % at 12.5 µM; purified PglD enzyme, DTNB colorimetric CoA detection; actives 0.098% (n = 360,000); AID 602405; in the data active = inhibition above about 16%, passing the limit was not always enough; inconclusive = no clear call, values can overlap the other calls
FN deposition inh – fibronectin deposition inhibition | AID 743247 | actives 0.086% (n = 350,000) | inhibition, % at 12.6 µM | AH1F fibroblasts, Alexa488-fibronectin deposition fluorescence, overnight;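 active = mean inhibition across replicates of 30% or more, regardless of how many single replicates reach that level; inconclusive = mean under 30% yet at least half of replicates reach 30%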
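test system = AH1F fibroblasts assembling fluorescent fibronectin matrix | quantity = 10000 AH1F cells per well | buffer or medium = DMEM plus 2% serum, read in PBS | doses = single dose, pinned | incubation = 1 h cell attachment, overnight exposure to compound and label | detection = fluorescence at 485 nm excitation, 525 nm emission | read-out basis = inhibition from reduced deposited-fibronectin fluorescence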
rRNA inh HTS – inhibits bacterial ribosomal RNA function over humanized ribosomes; E. coli WT GFP vs humanized-ribosome RFP mutants, fluorescence, 24 h; stronger effect = lower value; DMSO median 0, no signal -100; GFP signal change (wild-type ribosome), % (concentration not given with the values); actives 1.6% (n = 350,000); AID 720706;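 active = significant combined selectivity score with lowered wild-type GFP, culture density cut under 30%, mutant RFP and density less affected; inactive = any of these conditions unmet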
DENV2 CPE rescue – DENV2-induced cell death inhibition; DENV2-infected cells, cytopathic effect rescue, plate reader; CPE inhibition, % at 9.99 µM; actives 1.7% (n = 350,000); in the data active = CPE inhibition above about 20%, passing the limit was not always enough; inconclusive = no clear call, values can overlap the other calls; tested in BHK-21 cells
PGC1a acetyl inh – PGC1a acetylation modulation, inhibitor mode. U2OS PGC1a acetylation, AlphaScreen anti-acetyl-lysine; with virally co-expressed GCN5 acetyltransferase. inhibition, % at 15.6 µM. actives 0.17% (n = 350,000). AID 651687;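 active = every replicate shows inhibition of at least 40%; inconclusive = mean inhibition at least 40% but some replicate below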
A number is an active result; – = inactive; ? = inconclusive; · = not tested or not shown; ! = a repeat was not active.

SMILES | HIV Env fusion | PglD DTNB | FN deposition inh | rRNA inh HTS | DENV2 CPE rescue | PGC1a acetyl inh
C[C@H](CO)N1C[C@H](C)[C@@H](CN(C)C(=O)C2CCC2)Oc2ncc(C#CC(C)(C)O)cc2C1=O | – | – | · | – | 23.0 | –
CO[C@@H]1CN(C)C(=O)c2cc(NC(=O)c3ccccc3)ccc2OC[C@H](C)N(C(=O)C2CC2)C[C@@H]1C | – | – | – | – | 95 | –
COc1ccc([Si](C)(C)[C@H]2[C@H](CCO)O[C@@]3(C(=O)N(Cc4ccccc4)c4ccc(N5CCOC5=O)cc43)[C@@H]2C)cc1 | – | – | · | · | 20 | –
COc1cc(N/N=C(\C)c2ccc(O)c(C)c2)nc(-c2ccccc2)n1 | – | · | · | -37.0 | · | –
COC(=O)c1ccc(Sc2ccccn2)c([N+](=O)[O-])c1 | · | · | – | – | 88 | ·
COc1cc(Cl)ccc1OCc1cc(C(=O)N2CCCCCCC2)no1 | – | – | – | – | – | –
Cc1ccccc1-c1ccc(C2[C@@H]3CN(C(=O)C4CC4)C[C@H]2N3)cc1 (stereo partly drawn) | · | · | – | – | 27! | –
C[C@@H]1CCCCO[C@H](CN(C)C(=O)Nc2cccc3ccccc23)[C@@H](C)CN([C@H](C)CO)C(=O)c2cc(NC(=O)Nc3cccc4ccccc34)ccc2O1 | – | – | – | – | – | –
COc1ccc(COC(=O)C2=C(C)NC(=O)NC2c2ccc(F)cc2)cc1 (stereo not drawn) | – | – | – | – | 61 | –
Nc1ccc(Sc2nc3ccccc3[nH]2)cc1 | – | · | – | -21.8 | – | –
C[C@H](CO)N1C[C@H](C)[C@H](CN(C)C(=O)Nc2ccc3c(c2)OCO3)Oc2ccc(NC(=O)Nc3ccc4c(c3)OCO4)cc2C1=O | – | – | · | – | – | –
CN(C)CC(=O)Nc1ccc2c(c1)[C@@H]1C[C@@H](CC(=O)N(C)C)O[C@@H](CO)[C@@H]1O2 | · | – | – | – | – | –
O=S(=O)(NCC[C@@H]1CC[C@@H](NS(=O)(=O)c2cccc(Cl)c2)[C@@H](CO)O1)c1cccc(F)c1 | – | – | – | – | – | –
Cc1ccc(-c2nn3c(C)nnc3s2)cc1NC(=O)c1ccc(-c2cccc(Cl)c2)o1 | – | – | – | · | · | –
O=C(N[C@H]1CC[C@H](CCn2cc(C3(O)CCCC3)nn2)O[C@@H]1CO)c1ccccc1F | – | – | – | – | – | –
CN1C(=O)c2cc(NC(=O)c3ccccc3)ccc2OC[C@H]2O[C@@H](CC(=O)NC3CCCC3)CC[C@H]21 | · | – | – | – | ? | –
CCCCCCCCN1C(=O)[C@H](CC(=O)NCc2cccc3ccccc23)C[C@@]2(C(=O)OCC)CCCC=C12 | 75.8 | · | – | – | – | ·
O=C(Nc1cccc(Cl)c1)Nc1sccc1-c1nc2ccccc2s1 | – | – | – | · | 63 | –
CN1C(=O)C(c2cn(C)c3ccccc23)(c2cn(C)c3ccccc23)c2cc(F)ccc21 | – | · | – | – | 29.5 | ·
CC1(C(=O)NS(=O)(=O)c2cccc(Cl)c2)CCN1C(=O)C1(c2ccc(Cl)cc2)CC1 (stereo not drawn) | – | – | – | – | – | ·
COc1ccc(-c2cnc3n2CCCCC3)cc1 | – | – | – | – | 44.2 | –
C[C@H]1CN([C@@H](C)CO)S(=O)(=O)c2ccc(-c3cccc(F)c3)cc2O[C@H]1CN(C)S(=O)(=O)c1ccc(F)cc1 | – | – | – | – | – | –
COc1cc(S(=O)(=O)NCc2ccncc2)ccc1Br | 65 | – | · | – | – | –
CC(C)C[C@H]1COc2cc(NCc3ccc(Cl)c(Cl)c3)ccc2S(=O)(=O)N1 | – | · | – | -26 | – | ·
Cc1cc(C)n(-c2ccc(NC(=O)C3CCCCN3C(=O)c3ccoc3)cc2)n1 (stereo not drawn) | – | – | · | – | 36 | ·
COc1ccc(-c2c(C)nn3c(C(F)(F)F)cc(C)nc23)cc1 | 87 | – | – | · | – | –
COc1ccc(NC(=O)Nc2ccc3c(c2)CC(=O)N([C@@H](C)CO)C[C@@H](C)[C@H](CN(C)Cc2ccc(Oc4ccccc4)cc2)O3)cc1 | – | – | · | – | – | –
C[C@@H](C(=O)NCCc1ccc(F)cc1)N1C(=O)N2CCc3c([nH]c4ccccc34)[C@@]2(C)C1=O | · | – | · | · | – | –
